Data taken from ChEMBL document CHEMBL1124774, “Synthesis and biological activity of some derivatives of rifamycin P” (1990).
≈ marks a conversion by molar mass, not a printed value.

Legend:
Escherichia coli = assay: In vitro antibacterial activity of compound against Escherichia coli SKF 12140; assay type: functional
Klebsiella pneumoniae = assay: In vitro antibacterial activity of compound against Klebsiella pneumoniae ISM; assay type: functional
[1] = test system: Mycobacterium tuberculosis; assay: In vitro antibacterial activity of compound against Mycobacterium tuberculosis H37Rv ATCC 9660; assay type: functional
Neisseria gonorrhoeae = assay: In vitro antibacterial activity of compound against Neisseria gonorrhoeae ISM 68/126; assay type: functional
Pseudomonas aeruginosa = assay: In vitro antibacterial activity of compound against Pseudomonas aeruginosa ATCC 10145; assay type: functional
Method in brief: (§1)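 Twofold microdilution MIC in Iso-Sensitest broth over 128-0.0001 µg/mL. Inoculum was 10^4 cfu/mL, with incubation at 37 °C for 18-24 h.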

Proteus vulgaris = assay: In vitro antibacterial activity of compound against Proteus vulgaris X19H ATCC 881; assay type: functional
[2] = test system: Staphylococcus epidermidis; assay: In vitro antibacterial activity of compound against Staphylococcus epidermidis ATCC 12228; assay type: functional; method in brief: as §1
Streptococcus pyogenes = assay: In vitro antibacterial activity of compound against Streptococcus pyogenes C 203 SKF 13400; assay type: functional
Method in brief: (§2)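 Streptococcal MICs were run by twofold microdilution in Todd-Hewitt broth over 128-0.0001 µg/mL. Inoculum was 10^4 cfu/mL, with incubation at 37 °C for 18-24 h.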

Staphylococcus aureus [3] = assay: In vitro antibacterial activity of compound against Staphylococcus aureus Tour L 165; assay type: functional; method in brief: as §1
Streptococcus pneumoniae = assay: In vitro antibacterial activity of compound against Streptococcus pneumoniae UC 41; assay type: functional; method in brief: as §2
Enterococcus faecalis = assay: In vitro antibacterial activity of compound against Streptococcus faecalis ATCC 7080.; assay type: functional; method in brief: as §1
Haemophilus influenzae = assay: In vitro antibacterial activity of compound against Haemophilus influenzae ATCC 19418; assay type: functional
Mycobacterium avium [4] = assay: 50% inhibition of the 20 Mycobacterium (MAC) avium complex clinical isolates; assay type: functional
Method in brief: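 Agar-dilution MICs, 2-fold dilutions over 128-0.0001 μg/mL, on Middlebrook 7H10 agar with 2% glycerol and 10% OADC. Organisms from Loevenstein-Jensen slants were grown in 7H9 broth with 0.5% Tween and 10% OADC, adjusted to McFarland no. 1, and spotted with a multipoint inoculator. Plates were sealed and incubated at 22, 30 or 37 °C for 4-20 days depending on strain.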

Mycobacterium avium [5] = assay: 90% inhibition of the 20 Mycobacterium avium complex (MAC) clinical isolates
Mycobacterium avium [6] = assay: Minimum inhibitory concentration of compound against 20 Mycobacterium avium complex (MAC) clinical isolates
Staphylococcus aureus [7] = assay: Activity in the murine model (OS route) of Staphylococcus aureus tour septicemia; assay type: functional
Method in brief: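 Male and female CD1 mice (18-22 g) were infected ip with S. aureus Tour. The challenge was set so untreated mice died within 48 h. Groups were five mice, dosed once daily for 3 days starting immediately after infection. ED50 was calculated on day 10 from the percentage surviving at each dose.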

SMILES | MIC (Escherichia coli) [µg/mL] | MIC (Klebsiella pneumoniae) [µg/mL] | MIC [1] [µg/mL] | MIC (Neisseria gonorrhoeae) [µg/mL] | MIC (Pseudomonas aeruginosa) [µg/mL] | MIC (Proteus vulgaris) [µg/mL] | MIC [2] [µg/mL] | MIC (Streptococcus pyogenes) [µg/mL] | MIC (Staphylococcus aureus [3]) [µg/mL] | MIC (Streptococcus pneumoniae) [µg/mL] | MIC (Enterococcus faecalis) [µg/mL] | MIC (Haemophilus influenzae) [µg/mL] | MIC50 (Mycobacterium avium [4]) [µg/mL] | MIC90 (Mycobacterium avium [5]) [µg/mL] | MIC (Mycobacterium avium [6]) [µg/mL] | ED50 (Staphylococcus aureus [7]) [mg/kg]
COC1/C=C/OC2(C)Oc3c(C)c(O)c4c(O)c(c5sc(N6CCN(c7ccc(Cl)cc7)CC6)nc5c4c3C2=O)NC(=O)/C(C)=C\C=C\C(C)C(O)C(C)C(O)C(C)C(OC(C)=O)C1C (centres undefined) | 8 (≈ 8.57 µM) | > 128 | 1 (≈ 1.07 µM) | 0.25 (≈ 0.268 µM) | 128 (≈ 137 µM) | 64 (≈ 68.6 µM) | 0.063 (≈ 0.0675 µM) | 0.125 (≈ 0.134 µM) | 0.063 (≈ 0.0675 µM) | 0.063 (≈ 0.0675 µM) | 4 (≈ 4.28 µM) | 0.125 (≈ 0.134 µM) |  |  |  | 
COC1/C=C/OC2(C)Oc3c(C)c(O)c4c(O)c(c5sc(N6CCNCC6)nc5c4c3C2=O)NC(=O)/C(C)=C\C=C\C(C)C(O)C(C)C(O)C(C)C(OC(C)=O)C1C (centres undefined) | 8 (≈ 9.72 µM) | 16 (≈ 19.4 µM) |  | 0.125 (≈ 0.152 µM) | 8 (≈ 9.72 µM) | 8 (≈ 9.72 µM) | 0.063 (≈ 0.0766 µM) | 0.125 (≈ 0.152 µM) | 0.125 (≈ 0.152 µM) | 0.063 (≈ 0.0766 µM) | 2 (≈ 2.43 µM) | 0.25 (≈ 0.304 µM) |  |  |  | 
COC1/C=C/OC2(C)Oc3c(C)c(O)c4c(O)c(c5sc(N6CCN(C)CC6)nc5c4c3C2=O)NC(=O)/C(C)=C\C=C\C(C)C(O)C(C)C(O)C(C)C(OC(C)=O)C1C (centres undefined) | 2 (≈ 2.39 µM) | 16 (≈ 19.1 µM) | 2 (≈ 2.39 µM) | 16 (≈ 19.1 µM) | 8 (≈ 9.56 µM) | 32 (≈ 38.2 µM) | 0.063 (≈ 0.0753 µM) | 0.032 (≈ 0.0382 µM) | 0.004 (≈ 0.00478 µM) | 0.125 (≈ 0.149 µM) | 0.032 (≈ 0.0382 µM) | 0.5 (≈ 0.597 µM) | 64 (≈ 76.5 µM) | 64 (≈ 76.5 µM) | 16 (≈ 19.1 µM) | 
COC1/C=C/OC2(C)Oc3c(C)c(O)c4c(O)c(c5sc(N6CCN(CCO)CC6)nc5c4c3C2=O)NC(=O)/C(C)=C\C=C\C(C)C(O)C(C)C(O)C(C)C(OC(C)=O)C1C (centres undefined) | 8 (≈ 9.23 µM) | 32 (≈ 36.9 µM) | 1 (≈ 1.15 µM) | 0.125 (≈ 0.144 µM) | 16 (≈ 18.5 µM) | 16 (≈ 18.5 µM) | 0.125 (≈ 0.144 µM) | 0.016 (≈ 0.0185 µM) | 0.016 (≈ 0.0185 µM) | 0.008 (≈ 0.00923 µM) | 4 (≈ 4.61 µM) | 0.125 (≈ 0.144 µM) |  |  |  | > 20
COC1/C=C/OC2(C)Oc3c(C)c(O)c4c(O)c(c5sc(N6CCN(Cc7ccccc7)CC6)nc5c4c3C2=O)NC(=O)/C(C)=C\C=C\C(C)C(O)C(C)C(O)C(C)C(OC(C)=O)C1C (centres undefined) | 32 (≈ 35 µM) | 64 (≈ 70.1 µM) | 0.125 (≈ 0.137 µM) | 0.125 (≈ 0.137 µM) | 16 (≈ 17.5 µM) | 32 (≈ 35 µM) | 0.063 (≈ 0.069 µM) | 0.063 (≈ 0.069 µM) | 0.008 (≈ 0.00876 µM) | 0.063 (≈ 0.069 µM) | 1 (≈ 1.1 µM) | 0.125 (≈ 0.137 µM) |  |  |  | 
COC1/C=C/OC2(C)Oc3c(C)c(O)c4c(O)c(c5sc(N6CCN(c7ccccc7)CC6)nc5c4c3C2=O)NC(=O)/C(C)=C\C=C\C(C)C(O)C(C)C(O)C(C)C(OC(C)=O)C1C (centres undefined) | 4 (≈ 4.45 µM) | > 128 | 1 (≈ 1.11 µM) | 0.125 (≈ 0.139 µM) | 8 (≈ 8.9 µM) | 16 (≈ 17.8 µM) | 0.032 (≈ 0.0356 µM) | 0.032 (≈ 0.0356 µM) | 0.008 (≈ 0.0089 µM) | 0.004 (≈ 0.00445 µM) | 1 (≈ 1.11 µM) | 0.125 (≈ 0.139 µM) |  |  |  | 
COc1ccc(N2CCN(c3nc4c(s3)c3c(O)c5c(O)c(C)c6c(c54)C(=O)C(C)(O/C=C/C(OC)C(C)C(OC(C)=O)C(C)C(O)C(C)C(O)C(C)/C=C/C=C(/C)C(=O)N3)O6)CC2)cc1 (centres undefined) | 8 (≈ 8.61 µM) | > 128 | 0.25 (≈ 0.269 µM) | 0.125 (≈ 0.135 µM) | 128 (≈ 138 µM) | 64 (≈ 68.9 µM) | 0.063 (≈ 0.0678 µM) | 0.125 (≈ 0.135 µM) | 0.063 (≈ 0.0678 µM) | 0.063 (≈ 0.0678 µM) | 4 (≈ 4.31 µM) | 0.125 (≈ 0.135 µM) |  |  |  | 
COC1/C=C/OC2(C)Oc3c(C)c(O)c4c(O)c(c5sc(N6CCCC6)nc5c4c3C2=O)NC(=O)/C(C)=C\C=C\C(C)C(O)C(C)C(O)C(C)C(OC(C)=O)C1C (centres undefined) | 16 (≈ 19.8 µM) | 32 (≈ 39.6 µM) | 2 (≈ 2.48 µM) | 0.5 (≈ 0.619 µM) | 8 (≈ 9.9 µM) | 16 (≈ 19.8 µM) | 0.063 (≈ 0.078 µM) | 0.008 (≈ 0.0099 µM) | 0.004 (≈ 0.00495 µM) | 0.032 (≈ 0.0396 µM) | 2 (≈ 2.48 µM) | 0.125 (≈ 0.155 µM) |  |  |  | 
